Data on two molecules can be found in ChEMBL document CHEMBL4152256, “Structure-activity relationship of new antimalarial 1-aryl-3-susbtituted propanol derivatives: Synthesis, preliminary toxicity profiling, parasite life cycle stage studies, target exploration, and targeted delivery” (Eur J Med Chem, 2018).

Usually IC50 stands for the concentration that inhibits the measured activity by half.

Data set [1] concerns Plasmodium falciparum. Nature of the data set: Ratio of IC50 for antiplasmodial activity against chloroquine-sensitive Plasmodium falciparum 3D7 late forms infected in human RBC incubated for 15 mins followed by compound removal and further incubation for 48 hrs by [3H]-hypoxanthine incorporation assay to IC50 for antiplasmodial activity against chloroquine-sensitive Plasmodium falciparum 3D7 late forms infected in human RBC using compound …. The format is functional.

Data set [2] relates to Plasmodium falciparum. Nature of the data set: Ratio of IC50 for antiplasmodial activity against Plasmodium falciparum 3D7 ring stage forms infected in immunoliposome encapsulated compound pre-loaded human RBC by [3H]-hypoxanthine incorporation assay to IC50 for antiplasmodial activity against Plasmodium falciparum 3D7 ring stage forms infected in human non-washed human RBC containing full drug dosages by [3H]-hypoxanthine incorporation assay. The format is functional.

Data set [3] is described as follows: Drug encapsulation in liposomes assessed as encapsulation efficiency in citrate/phosphate buffered measured after ultracentrifugation by UV/Vis spectroscopy relative to untreated control. The format is physicochemical. Particulars: artificial membrane. In outline:
(§1)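 Compound loaded into DSPC:cholesterol:DSPE-PEG2000-Mal:DOPE-Rho (84.5:10:5:0.5) liposomes using a citrate (pH 4.0)/PBS pH gradient. Drug measured by UV/vis after SDS disruption at each step: citrate liposomes, after buffer exchange to PBS (chloroquine added to preformed liposomes here), and after ultracentrifugation. Encapsulation efficiency = % of drug that is encapsulated out of total drug in the sample.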

For data set [4], the system named is Plasmodium falciparum. Nature of the data set: Antiplasmodial activity against Plasmodium falciparum 3D7 late stage forms infected in immunoliposome encapsulated compound pre-loaded human RBC by [3H]-hypoxanthine incorporation assay. Particulars: 3D7, Erythrocyte. Type of data set: functional, organism-based.
Data set [5] deals with Plasmodium falciparum. In words: Antiplasmodial activity against Plasmodium falciparum 3D7 ring stage forms infected in human non-washed human RBC containing full drug dosages by [3H]-hypoxanthine incorporation assay. The format is functional, organism-based. The conditions noted are these: 3D7, Erythrocyte.
Data set [6] relates to Plasmodium falciparum. Nature of the data set: Antiplasmodial activity against Plasmodium falciparum 3D7 late stage forms infected in human non-washed human RBC containing full drug dosages by [3H]-hypoxanthine incorporation assay. The format is functional, organism-based. The conditions noted are these: 3D7, Erythrocyte.
Data set [7] can be described thus: Drug internalization in liposomes assessed as zeta potential at 500 uM in presence of pH 4 citrate buffer solution (reference value: -2.73 mV). Type of data set: physicochemical. Particulars: artificial membrane, pH 4, 500 µM. Put shortly: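 Zeta potential of liposomes loaded with compound (500 µM drug per 10 mM lipid), measured in the pH 4.0 citrate hydration buffer and again after buffer exchange to PBS pH 7.4; drug-free liposomes of the same lipid composition served as reference.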

Data set [8] is described as follows: Drug encapsulation in liposomes assessed as encapsulation efficiency in citrate/phosphate buffered measured after buffer exchange with PBS by UV/Vis spectroscopy relative to untreated control. The conditions noted are these: artificial membrane. The format is physicochemical. In outline: as §1
Data set [9] has as its system Plasmodium falciparum. Nature of the data set: Antiplasmodial activity against chloroquine-sensitive Plasmodium falciparum 3D7 ring forms infected in human RBC using compound encapsulated in to immunoliposome targeted to GPA incubated for 15 mins followed by compound removal and further incubation for 48 hrs by [3H]-hypoxanthine incorporation assay. The format is functional, organism-based. The conditions noted are these: 3D7, Erythrocyte.

Data set [10] deals with Plasmodium falciparum. In words: Ratio of IC50 for antiplasmodial activity against chloroquine-sensitive Plasmodium falciparum 3D7 ring forms infected in human RBC incubated for 15 mins followed by compound removal and further incubation for 48 hrs by [3H]-hypoxanthine incorporation assay to IC50 for antiplasmodial activity against chloroquine-sensitive Plasmodium falciparum 3D7 ring forms infected in human RBC using compound …. Type of data set: functional.

Data set [11] can be described thus: Genotoxicity in Salmonella typhimurium TA1535 harboring pSK1002 assessed as umu gene induction at 0.0005 mg/ml in absence of Sprague-Dawley rat liver S9 fraction after by SOS/umu assay relative to control. The format is toxicity, organism-based. The conditions noted are these: salmonella enterica subsp. enterica serovar typhimurium, read-out: FC.
Data set [12] can be described thus: Genotoxicity in Salmonella typhimurium TA1535 harboring pSK1002 assessed as umu gene induction at 0.0005 mg/ml in presence of Sprague-Dawley rat liver S9 fraction after by SOS/umu assay relative to control. The format is toxicity, organism-based. The conditions noted are these: salmonella enterica subsp. enterica serovar typhimurium, read-out: FC.
Data set [13] is described as follows: Genotoxicity in Salmonella typhimurium TA1535 harboring pSK1002 assessed as survival at 0.0005 mg/ml in absence of Sprague-Dawley rat liver S9 fraction after by SOS/umu assay relative to control. Type of data set: toxicity, organism-based. The conditions noted are these: salmonella enterica subsp. enterica serovar typhimurium, read-out: Survival.

Consider `N#Cc1ccc(N2CCC(NCCC(O)c3ccc(F)c4ccccc34)CC2)c(C(F)(F)F)c1` (stereo in doubt; 72), for which the “Ratio IC50” value stood at 5.2 in the data set on Plasmodium falciparum [1], 2.8 in the data set with Plasmodium falciparum [2] and 5.9 with Plasmodium falciparum [10]. The Activity in data set [3] was 101.4%; in [7] it was 8.54 mV; in data set [8], 77.2%. The IC50 was 443 nM in the data set on Plasmodium falciparum [4], 181 nM in the data set on Plasmodium falciparum [5], 302 nM in the data set on Plasmodium falciparum [6] and 146 nM in the data set on Plasmodium falciparum [9].

As for `OC(CCN1CCN(C(c2ccccc2)c2ccccc2)CC1)c1ccc(F)c(F)c1` (stereo not drawn), the values for the fold induction at 0.0005 mg/ml in [11] and in [12] were 0.7 and 1, respectively. Moreover, the viability at 0.0005 mg/ml in [13] was 110%.
